ERAP1 HTS inh – ERAP1 (human) enzyme inhibition; AID 652197; recombinant ERAP1, Leu-AMC fluorescence, 60 min; inhibition, % at 10.7 µM; Q9NZ08; hit rate 0.15% among 340,000;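 active means mean replicate inhibition of at least 30%, or all replicates individually reaching that 30% level; inactive means mean below 30% and not every replicate reaching it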;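 further: 0% = neutral control wells and 100% = L-leucinethiol positive control wells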
E-sel inducer – E-selectin induction on HUVECs; P16581; hit rate 0.37% among 260,000; HUVEC E-selectin immunofluorescence imaging; normalized: neutral wells 0, TNF-alpha wells 100; activation, % at 7.58 µM;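 active means mean E-selectin-positive cell signal at least 10% of the positive control, reached in at least 60% of replicates, without over 20% cell loss; inconclusive means no rule given, readout overlaps actives, possibly toxicity-flagged; inactive means the rest, including those meeting only one limit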
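Test system: HUVEC; input: 3,000 HUVEC/well; measured by: immunofluorescence imaging; read-out: % PE-positive cells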
CFTR F508del cor – CFTR F508del correction in bronchial cells | activity (quench increase), % at 7.58 µM | CFBE cells, YFP halide quenching; stimulated with forskolin plus potentiator P3; % fluorescence drop versus neutral controls | hit rate 0.36% among 350,000;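 active means mean added fluorescence quench of at least 8% versus neutral control, with both replicates also reaching 8%; inconclusive means only one of the mean or replicate conditions met; inactive means mean below 8% and not both replicates reaching 8%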;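 further: cells transiently co-express mutant CFTR-F508del with the halide-sensitive YFP; corrector assay measuring rescue of mutant channel to the surface after 24 h compound exposure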
FGF22 binding – FGF22 (human) thermal shift binding; Q9HCT0; recombinant FGF22 thermal shift, SYPRO orange fluorescence; percent of sucrose octasulfate shift, DMSO zero; activity (Tm shift, normalised), % at 9.99 µM; hit rate 1.5% among 340,000; AID 651658;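 active means mean Tm shift, scaled 0 neutral to 100 positive control, at about 1.3% or above, every replicate too, limit read from the data; inconclusive means no clear call, values can overlap the other calls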
DENV2 CPE rescue – protects cells from dengue virus 2 cytopathic effect; DENV2-infected cells, cytopathic effect rescue, plate reader; CPE inhibition, % at 9.99 µM; hit rate 1.7% among 350,000; in the data active means CPE inhibition above about 20%, passing the limit was not always enough; inconclusive means no clear call, values can overlap the other calls; tested in BHK-21 cells;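 further: 0% = median of neutral control wells and 100% = median of positive control wells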
* hit, by the source's call; ? = inconclusive; / = no result given. Compounds with a hit are over-represented: about 3.7% of the library has one in this group of screens.

SMILES	ERAP1 HTS inh	E-sel inducer	CFTR F508del cor	FGF22 binding	DENV2 CPE rescue
OCc1c(Cl)nc2ccccn12	1	/	-1	43*	-11
Cc1nn2c(C)c(C(=O)Nc3ccccc3)cnc2c1-c1ccccc1	7	3	2	-1	42*
C[C@H](CO)N1C[C@H](C)[C@@H](CN(C)C(=O)Nc2ccc(C(F)(F)F)cc2)Oc2c(NC(=O)C3CC3)cccc2C1=O	/	0	2	0	-5
O=C(Nc1ccc(Oc2ccc(Cl)cc2)c(Cl)c1)c1cc(I)cc(I)c1O	-3	0	-2	0	43*
COc1ccc(/C=N/NC(=O)c2cc[n+]([O-])cc2)cc1	2	42*	1	0	-2
CCCNC(=O)N1[C@H](CO)[C@H]2c3ccccc3N(C)C[C@H]21	2	1	-1	0	-6
CC(C)(C)c1ccc(NC(=O)NC2CCCc3ccccc32)cc1 (stereo unspecified)	/	1	-2	/	39*
C[C@H](CO)N1C[C@H](C)[C@H](CN(C)S(=O)(=O)c2ccc(Cl)cc2)Oc2ccc(NC(=O)Nc3ccc(F)cc3)cc2CC1=O	-2	40*	5	0	5
C[C@@H]1CCCCO[C@H](CN(C)C(=O)C2CCCCC2)[C@@H](C)CN([C@H](C)CO)C(=O)c2cc(NC(=O)Nc3cccc4ccccc34)ccc2O1	-3	1	0	1.3*	-3
Cc1ccc(NC(=O)Nc2ccc(F)c(Cl)c2)cc1	/	0	2	0	0
CN(C)c1ccc(C#Cc2ccc3cc(CCCO)oc(=O)c3c2)cc1	1	0	1	0	78*
COc1ccc2c(c1)sc(N)[n+]2Cc1cc(C)cc2cccnc12	5	0	11*	0	71*
C[C@H](CO)N1C[C@H](C)[C@H](CN(C)C(=O)C2CCCCC2)OCCCC[C@H](C)Oc2ccc(NC(=O)C3CCCCC3)cc2C1=O	3	0	-4	0	20
CCCNC(=O)C[C@@H]1CC[C@H]2[C@@H](COC[C@H](O)CN2C(=O)Nc2ccccc2OC)O1	0	0	-1	0	9
COc1ccccc1NS(=O)(=O)NC(=O)c1c(C)[nH]c2ccccc12	-3	/	-1	0	3
CC(C)C1Cc2[nH]c(=S)[nH]c(=O)c2C(c2ccc(F)cc2)O1 (stereo unspecified)	0	/	3	0	32*
Nc1ccc2cc3ccccc3cc2c1	3	/	-2	0	-14
C=CCn1c(SCC(=O)N2CCN(c3ccccc3)CC2)nnc1-c1ccco1	3	/	/	/	/
CCC(C)C(=O)Nc1nc(C)c(-c2csc(Nc3cc(Cl)ccc3OC)n2)s1 (stereo unspecified)	4	/	0	0	-14
COc1ccc(CN(C)C[C@H]2Oc3c(NC(=O)Nc4ccc(OC)cc4)cccc3C(=O)N([C@H](C)CO)C[C@@H]2C)cc1	1	0	-3	0	-4
CCC(=O)N[C@@H]1C=C[C@H](CC(=O)NCc2cc(F)cc(F)c2)O[C@H]1CO	2	0	2	0	2
C[C@H](CO)N1C[C@H](C)[C@H](CN(C)S(=O)(=O)c2ccc(F)cc2)Oc2ccc(N(C)C)cc2C1=O	-1	0	0	-1	-2
Cc1ccc2nc(Cl)c(C#N)cc2c1	-1	0	-1	43*	1
C[C@H](O)C#Cc1cnc2c(c1)C(=O)N([C@H](C)CO)C[C@H](C)[C@@H](CN(C)C(=O)Cc1ccccn1)O2	1	0	2	0	-9
Cc1c(C)c2c(OCC(=O)N3CCC(O)CC3)cc3c(c2oc1=O)CCC(C)(C)O3	/	/	9.2*	1	47*
SMILES	ERAP1 HTS inh	E-sel inducer	CFTR F508del cor	FGF22 binding	DENV2 CPE rescue
CCCNC(=O)Nc1ccc2c(c1)OC[C@H](C)N(Cc1ccncc1)C[C@H](C)[C@H](OC)CN(C)C2=O	-1	0	2	0	5
CN1/C(=C\C=C2/SC(=S)NC2=O)C(C)(C)c2ccccc21	-3	?	25*	0	5
Cc1ccc(S(=O)(=O)Nc2ccc3c(c2)C(=O)N([C@H](C)CO)C[C@H](C)[C@H](CN(C)S(=O)(=O)c2ccccc2)OCCCC[C@@H](C)O3)cc1	2	0	5	/	-14
COCCNC(=O)C[C@H]1C[C@@H]2c3cc(N(C)C)ccc3O[C@@H]2[C@@H](CO)O1	-3	0	2	0	-6
C[C@@H]1CN([C@@H](C)CO)C(=O)Cc2cc(NC(=O)Nc3ccccc3)ccc2O[C@H]1CN(C)S(=O)(=O)c1cn(C)cn1	4	0	-1	0	7
O=C(NC1CCCC1)N[C@H]1C=C[C@@H](CC(=O)N2CCOCC2)O[C@@H]1CO	-1	0	1	0	36*
C[C@@H]1CN([C@@H](C)CO)C(=O)c2cccc(NC(=O)CCCCCC(=O)Nc3ccccc3N)c2O[C@H]1CN(C)S(=O)(=O)c1cn(C)cn1	3	105*	1	0	2
COc1ccc2c3c([nH]c2c1)[C@H](CO)N(S(C)(=O)=O)CC31CCN(CC2CCCC2)CC1	-1	0	1	0	28*
COc1ccc2cc(-c3ccccc3)ncc2c1	1	0	0	0	-14
COCC(=O)N1C[C@H]2[C@@H](c3ccccc31)[C@@H](CO)N2Cc1ccccc1F	3	0	2	-1	-6
COc1ccccc1-c1c(C)nn2c(N3CCN(Cc4ccccc4)CC3)cc(C)nc12	9	0	3	0	55*
C[C@H](CO)N1C[C@H](C)[C@@H](CN(C)C)Oc2ccc(NC(=O)Nc3ccc(F)cc3)cc2C1=O	0	-2	-1	0	75*
CCNC(=O)C1(C)CCN(Cc2ccc(C(F)(F)F)cc2)C1 (stereo unspecified)	0	0	-3	0	-3
NC(=O)CC(NC(=O)c1ccccc1)c1ccc(NCCc2cccc(F)c2)c([N+](=O)[O-])c1 (stereo unspecified)	-4	0	2	0	39*
OCC1OC(n2cnc3c(SCc4ccccc4)ncnc32)C(O)C1O (stereo unspecified)	2	/	6	0	75*
COc1ccccc1-c1ccc([C@H]2[C@@H](CO)N3CCCCN(Cc4ccncc4)C[C@H]23)cc1	/	0	1	/	/
O=C(O)C[C@@H]1C[C@H]2c3cc(NC(=O)c4ccc5c(c4)OCO5)ccc3O[C@H]2[C@@H](CO)O1	-2	0	-4	0	-4
COc1ccc(S(=O)(=O)N(C)C[C@H]2OCCCC[C@H](C)Oc3ccc(NC(=O)Nc4cccc5ccccc45)cc3C(=O)N([C@H](C)CO)C[C@H]2C)cc1	-5	9	3	1.7*	0
COc1ccc(S(=O)(=O)Cc2ccc(C(=O)N3CCN(c4cccc(C)c4)C(C)C3)o2)cc1 (stereo unspecified)	/	/	9.3*	-1	-1
Cc1cccc(C)c1OCC(N)C(C)C (stereo unspecified)	105*	4	0	0	2
CCc1n[nH]c(=S)n1N=C1CCC(C)CC1 (stereo unspecified)	1	0	-2	43*	0
O=C1/C(=C\c2cc(Cl)c(O)c(Cl)c2)SC(=S)N1Cc1ccccc1	0	/	28*	0	-3
